14 molecules from ChEMBL document CHEMBL4261586, “Conjugation of a 5-nitrofuran-2-oyl moiety to aminoalkylimidazoles produces non-toxic nitrofurans that are efficacious in vitro and in vivo against multidrug-resistant Mycobacterium tuberculosis” (Eur J Med Chem, 2018) can be followed below.

One may read the MIC as the least concentration at which growth counts as inhibited. A word on the LD50: it is the dose expected to kill half of the subjects tested.

In brackets after ≈: the same amount, converted by molar mass. Where only a bound is given, the exact number is not on record here.

The subject of series [1] is Mycobacterium tuberculosis. As to the kind of experiment: Antimycobacterial activity against Mycobacterium tuberculosis H37Rv after 7 days by resazurin microtitre plate assay. It counts as functional. Particulars: 168 h. In short, it runs like this:
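REMA in Middlebrook 7H9 with OADC. Three-week culture vortexed with glass beads, adjusted to 1.0 McFarland (about 3×10⁸ bacteria/mL) and diluted 20-fold. Final concentrations 1.6–200 via 2-fold dilutions; growth control plus 1% ([…] diluted) control. 7 days at 35 °C, then 0.01% resazurin for 18 h; fluorescence ex 520/em 590 nm. MIC taken where fluorescence plateaued or matched the 1% control (t-test).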
(In general: The colour change of resazurin is a common sign of viable cells or microbes.)

Series [2] relates to Mycobacterium tuberculosis. As to the kind of experiment: Antitubercular activity against Mycobacterium tuberculosis H37Rv infected in C57BL/6 mouse assessed as lung mass index at 20 mg/kg, po administered via gavage over 42 days (excluding weekends) (reference value: 2.28 +/- 0.1). It counts as functional.
Series [3] has as its system Mycobacterium tuberculosis. Put plainly: Antitubercular activity against Mycobacterium tuberculosis H37Rv infected in C57BL/6 mouse assessed as tubercular foci index at 20 mg/kg, po administered via gavage over 42 days (excluding weekends) (reference value: 23.6 +/- 0.09). It is filed as functional.
Series [4] concerns Mycobacterium tuberculosis. Put plainly: Antitubercular activity against Mycobacterium tuberculosis H37Rv infected in C57BL/6 mouse assessed as colony forming units per lung mass unit at 20 mg/kg, po administered via gavage over 42 days (excluding weekends) (reference value: 169.1 +/- 11.83 x 10^3). It counts as functional.
The test system of another series is Enterococcus faecium. As to the kind of experiment: Antibacterial activity against Enterococcus faecium assessed as diameter of inhibition zone after 18 hrs by Kirby-Bauer disk diffusion test. It counts as functional. For orientation: A growth-free zone around the sample is the usual read-out of agar diffusion tests.
The subject of the next series is Staphylococcus aureus. Put plainly: Antibacterial activity against Staphylococcus aureus assessed as diameter of inhibition zone after 18 hrs by Kirby-Bauer disk diffusion test. It is filed as functional.
For the next series, the system named is Klebsiella pneumoniae. Put plainly: Antibacterial activity against Klebsiella pneumoniae assessed as diameter of inhibition zone measured after 18 hrs by Kirby-Bauer disk diffusion test. It counts as functional.
The next series relates to Acinetobacter baumannii. Put plainly: Antibacterial activity against Acinetobacter baumannii assessed as diameter of inhibition zone measured after 18 hrs by Kirby-Bauer disk diffusion test. It is filed as functional.
For a further series, the system named is Klebsiella aerogenes. As to the kind of experiment: Antibacterial activity against Enterobacter aerogenes assessed as diameter of inhibition zone measured after 18 hrs by Kirby-Bauer disk diffusion test. It is filed as functional.
The subject of the next series is Pseudomonas aeruginosa. Put plainly: Antibacterial activity against Pseudomonas aeruginosa assessed as diameter of inhibition zone measured after 18 hrs by Kirby-Bauer disk diffusion test. It counts as functional.
Series [5] in a line: (§1) Toxicity in po dosed C57BL6 mouse assessed as lethality measured daily over 14 days of treatment. It is filed as organism-based. Particulars: C57BL6, mouse, in vivo. The gist of the method: (§2)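 Male C57BL6 mice (19.0–22.0 g), quarantined 14 days, 6 per dose group. Single oral gavage of Tween-80 suspension in water at 700–1100 mg/kg in 100 mg/kg steps; controls (7 mice) received 0.01% Tween-80. Lethality, time to death and clinical signs recorded daily for 14 days, then cervical dislocation and necropsy; heart, lung, liver, spleen and left kidney weights expressed relative to body weight. LD50 calculated by formula from dead/total counts.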

Series [6] relates to Mus musculus. The series is described as §1. It is filed as organism-based. Particulars: mouse, in vivo, 336 h. The gist of the method: as §2
The subject of series [7] is Mus musculus. Put plainly: Toxicity in C57BL6 mouse assessed as lethality at 1100 mg/kg, po measured daily over 14 days of treatment. It counts as organism-based. Particulars: in vivo, 336 h. The gist of the method:
as §2

The test system of series [8] is Mus musculus. As to the kind of experiment: Toxicity in C57BL6 mouse assessed as lethality at 700 mg/kg, po measured daily over 14 days of treatment. Particulars: in vivo, 336 h. It counts as organism-based. The gist of the method:
as §2

Series [9] deals with Mus musculus. As to the kind of experiment: Toxicity in C57BL6 mouse assessed as body mass at 700 to 1100 mg/kg, po measured after 14 days (reference value: 22.9 +/- 0.32 g). It is filed as organism-based. As to conditions: in vivo, 336 h. In short, it runs like this:
as §2

The test system of series [10] is Mus musculus. As to the kind of experiment: Toxicity in C57BL6 mouse assessed as heart mass quotient at 700 to 1100 mg/kg, po measured after 14 days relative to total body weight. It is filed as organism-based. Particulars: in vivo, 336 h. In short, it runs like this: as §2
Series [11] relates to Mus musculus. As to the kind of experiment: Toxicity in C57BL6 mouse assessed as lung mass quotient at 700 to 1100 mg/kg, po measured after 14 days relative to total body weight. It counts as organism-based. As to conditions: in vivo, 336 h. The gist of the method: as §2
Series [12] relates to Mus musculus. As to the kind of experiment: Toxicity in C57BL6 mouse assessed as liver mass quotient at 700 to 1100 mg/kg, po measured after 14 days relative to total body weight. It counts as organism-based. Particulars: in vivo, 336 h. The gist of the method: as §2
For series [13], the system named is Mus musculus. Put plainly: Toxicity in C57BL6 mouse assessed as spleen mass quotient at 700 to 1100 mg/kg, po measured after 14 days relative to total body weight. It is filed as organism-based. As to conditions: in vivo, 336 h. In short, it runs like this: as §2
Series [14] relates to Mus musculus. Put plainly: Toxicity in C57BL6 mouse assessed as left kidney mass quotient at 700 to 1100 mg/kg, po measured after 14 days relative to total body weight. As to conditions: in vivo, 336 h. It is filed as organism-based. In short, it runs like this:
as §2

For series [15], the system named is Mus musculus. Put plainly: Toxicity in C57BL6 mouse assessed as brain mass quotient at 700 to 1100 mg/kg, po measured after 14 days relative to total body weight. It counts as organism-based. Particulars: in vivo, 336 h.

`Cc1cnc(-c2cccnc2)n1CCC1CCN(C(=O)c2ccc([N+](=O)[O-])o2)CC1` showed an MIC in [1] of 100 µg/mL (≈ 244 µM).
On the same count and under the same terms, the value for `Cc1cnc(C)n1C1CCCN(C(=O)c2ccc([N+](=O)[O-])o2)C1` (configuration not stated) was 100 µg/mL (≈ 314 µM); that for `COCCn1c(C)cnc1CC1CCN(C(=O)c2ccc([N+](=O)[O-])o2)CC1` was over 100 µg/mL.
For `CC[C@@H](CO)NCCN[C@@H](CC)CO` [ETHAMBUTOL], the figures for the Activity_index in series [2] and in series [3] were 1.61 and 2.65, respectively. In addition, the Activity in series [4] is 85.32 ×10³ CFU.
As for `O=C(O)c1cn(C2CC2)c2cc(N3CCNCC3)c(F)cc2c1=O` [CIPROFLOXACIN], the “diameter of the inhibition zone (DIZ)” value in the series on Enterococcus faecium is recorded as 25 mm; in the series on Staphylococcus aureus it was 27 mm; in the series with Klebsiella pneumoniae it was 26 mm; with Acinetobacter baumannii, 31 mm; in the series with Klebsiella aerogenes, 26 mm.
In series [1], `Cc1cnc(C2CCCO2)n1CC1CCN(C(=O)c2ccc([N+](=O)[O-])o2)CC1` (configuration not stated) showed an MIC of 50 µg/mL (≈ 129 µM).
In [1], `CCCn1c(C)cnc1C1CN(C(=O)c2ccc([N+](=O)[O-])o2)C1` displayed an MIC of 1.6 µg/mL (≈ 5.03 µM). Moreover, the “diameter of the inhibition zone (DIZ)” value is 0 mm in the series with Enterococcus faecium; 15 mm in the series with Staphylococcus aureus; 0 mm with Klebsiella pneumoniae; 25 mm in the series with Acinetobacter baumannii; 0 mm in the series with Pseudomonas aeruginosa; 19 mm in the series on Klebsiella aerogenes. Besides, the LD50 at 336 h in [5] turned out to be 900 mg/kg. In the series with Mus musculus [6], the LD16 was 287.5 mg/kg. Also, in the series with Mus musculus [6], the LD84 is 1037.5 mg/kg. In addition, the LD100 in the series on Mus musculus [6] came to 1100 mg/kg. The Activity entry with Mus musculus [7] was “Toxic”; with Mus musculus [8], “Non-Toxic”; with Mus musculus [9] it was 22.32 g; in series [4] it was 85.9 ×10³ CFU. The “fold change (FC)” value with Mus musculus [10] is 0.34; in the series on Mus musculus [11] it was 0.48; in the series with Mus musculus [12] it was 4.49; with Mus musculus [13] it was 0.23; with Mus musculus [14], 0.39; in the series on Mus musculus [15] it was 1.11. Moreover, the Activity_index in series [2] worked out at 1.62; in [3], 2.7.
In turn, `Cc1cnc(C)n1C1CCN(C(=O)c2ccc([N+](=O)[O-])o2)C1` (configuration not stated) had an MIC in series [1] of 3.1 µg/mL (≈ 10.2 µM).
In turn, `Cc1cnc(C)n1C1CCN(C(=O)c2ccc([N+](=O)[O-])o2)CC1` yielded an MIC in series [1] of over 100 µg/mL.
Same read-out and setting: then `Cc1cnc(CCNC(=O)c2ccc([N+](=O)[O-])o2)n1C1CCC1`, with 6.2 µg/mL (≈ 19.5 µM).
In the case of `Cc1cnc(CCNC(=O)c2ccc([N+](=O)[O-])o2)n1C1CCCCCCC1`, in series [1], the MIC came to 25 µg/mL (≈ 66.8 µM). Against the preceding molecule, the MIC is about 4-fold higher.
Still for that read-out and setting: then `Cc1cnc(Cc2ccccc2)n1CCNC(=O)c1ccc([N+](=O)[O-])o1`, with 50 µg/mL (≈ 141 µM).
The molecule `Cc1cnc(CC2CCN(C(=O)c3ccc([N+](=O)[O-])o3)C2)n1CC1CC1` (configuration not stated) gave an MIC in series [1] of 6.2 µg/mL (≈ 17.3 µM).
For `Cc1cnc(-c2ccccc2)n1CC1CCN(C(=O)c2ccc([N+](=O)[O-])o2)C1` (configuration not stated), the MIC in series [1] was determined as 6.2 µg/mL (≈ 16.3 µM).
